# According to the RNAGym collection of RNA variant scans (doi:10.1126/science.aae0568):
# This sample holds only a part of the variants without activity.
# B1: tRNA (parent)
# chain: GUUCCGUUGGCGUAAUGGUAACGCGUCUCCCUCCUAAGGAGAAGACUGCGGGUUCGAGUCCCGUACGGAACG
# Variants of: B1
# Assay: yeast fitness relative to wild type (ratio to wild type); higher = fitter; tRNA-Arg(CCU), competitive growth, 37 C, YPD
# In short: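 Changes in genotype frequencies gave Darwinian fitness relative to wild type. Frequencies were read by 100-nucleotide paired-end sequencing of gene amplicons before and after pooled Saccharomyces cerevisiae strains, carrying tRNA-Arg(CCU) gene variants at the native locus, were competed in YPD at 37°C for 24 hours in six replicates. A genotype was kept only with ≥ 100 starting reads, and estimates < 0.5 were set to 0.5.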
row,Variant,yeast fitness
1,C5U A20U C30G C66U,≤ 0.5
2,C5U C29G C30A G63A U64G A69C,0.572
3,C5G U59G G63A,0.526
4,C5U A45C G63C,≤ 0.5
5,C5U C34A G38C,≤ 0.5
6,C5U C22A C29U G51C,≤ 0.5
7,C5U C22G C27G C29G C49U,≤ 0.5
8,C5U A14C A21C,0.552
9,C5U A37G G56C A65C,≤ 0.5
10,C5U C22G C24A,≤ 0.5
11,C5U C27A A42U C49G C60A,0.817
12,C5U A21G C29U A45U,0.538
13,C5G U54C,0.814
14,C5U C27G C34G,≤ 0.5
15,C5U C11A C24G C27G A36U G38C U53G,≤ 0.5
16,C5U C11A C34G,≤ 0.5
17,C5U C11U A69U,0.734
18,C5U C11U G25A A37G C60G,≤ 0.5
19,C5U C24U G38C G44C,≤ 0.5
20,C5U A15U G25A C29U C31U C34U,≤ 0.5
21,C5U A14U G17C A36U,≤ 0.5

row,Variant,yeast fitness
1,C5U A15G G58C G68A,0.51
2,C5U C11G A15U U32A U35G,0.562
3,C5U C22G C24G C31U,0.552
4,C5U C24A C55A A65G,≤ 0.5
5,C5U A69C,0.865
6,C5U C11G C34U A42C C61A A70U,≤ 0.5
7,C5U A20U G50A U59C,0.544
8,C5U A20U G56C A65G A70U,≤ 0.5
9,C5U A57G G63A,0.63
10,C5U C34G,0.788
11,C5U C31U G41C A43C C60G,≤ 0.5
12,C5U A42C C60G,≤ 0.5
13,C5U C11A A14C C33G,≤ 0.5
14,C5U A21C C31G C66U,0.528
15,C5U C11U C62U G68A,≤ 0.5
16,C5U C11U U35G A43U C46G U53C A69C,0.549
17,C5U A45G C61G C66U A69U,≤ 0.5
18,C5U A45G A69G,0.909
19,C5U C11G A14G C29G,≤ 0.5
20,C5U C11G C24U A42C A65C A70U,≤ 0.5
21,C5U C22U G48C C66U,≤ 0.5

row,Variant,yeast fitness
1,C5U C22U C33U A70C,≤ 0.5
2,C5U C11A C24G C27G A36U G38C C60A C66A,≤ 0.5
3,C5U A42G A45U C60G,≤ 0.5
4,C5U C29U G44A,0.868
5,C5U A37G G56C,0.533
6,C5U A20C C29U C34A C46A G50A A57U,≤ 0.5
7,C5U C34A C55G A69U,≤ 0.5
8,C5U A15U G17A C46G G63C C66A,≤ 0.5
9,C5U C27A A42U,0.642
10,C5U A37C C61U,0.627
11,C5U A37C C61G,≤ 0.5
12,C5U A15U G17C U26C,≤ 0.5
13,C5U A20U U26A C49A A57C C62U,≤ 0.5
14,C5U A37U C61U,0.623
15,C5U C22U C31U C49A U59C A69U,≤ 0.5
16,C5U A20C A40C C61U G68C,≤ 0.5
17,C5U A14G G67A,0.642
18,C5U C33U C34U G58C G63A,≤ 0.5
19,C5U C11A U26A C29U C30A C31U C60U C61U,≤ 0.5
20,C5U A14G A21U A36U G48C C55U,0.627
21,C5U A40C A65U,0.643

row,Variant,yeast fitness
1,C5U C30G,0.676
2,C5U C30U,0.942
3,C5U A14C A45C A65C,0.561
4,C5U C11U C29U C30G A70C,≤ 0.5
5,C5U C11U A57U,0.544
6,C5G U53G C60A,≤ 0.5
7,C5U A14G A40G,0.648
8,C5U C22G C24A A57C,≤ 0.5
9,C5U A15G C22G G41A A45U U47A C62U A69U,≤ 0.5
10,C5U A45U C46G,≤ 0.5
11,C5U C34A G56A,≤ 0.5
12,C5U C11U C49U,0.721
13,C5G U54C C55G,≤ 0.5
14,C5U A43U G44A C46A,≤ 0.5
15,C5U A43U G50U,0.657
16,C5U C24G A40C A45U,≤ 0.5
17,C5U C11U C29A A40C A45C C61G,0.612
18,C5U C27G G38A A69C,≤ 0.5
19,C5U C31A A40G C61U A65U,≤ 0.5
20,C5U C34A G67A,≤ 0.5
